Data reported in PubChem BioAssay AID504365 (Broad Institute, 2011).
The source made the active and inactive calls.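 The calls were made as follows: active = fitted curve reaches 10% of the positive control caspase activation at or below the top valid tested dose; inactive = signal shifts the opposite way, plus the rest.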

What was measured:
[1] = tested on: Mel501 cells, caspase-3/7 Glo luminescence, 6 h; assay: apoptosis induction in A1-reliant human Mel501 line – Mel501 cells, luminescence, dry powder, set 2, orthogonal assay for A1 inhibitor project, dose response (AID 504365)
Outline: (§1)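 System: Mel501 cells; amount: 2500 cells/well; times: 6 h compound (37 °C, 5% CO2), then 1 h Caspase-Glo; signal: luminescence from diluted Caspase-Glo 3/7 DEVD-luciferin reagent; read-out basis: caspase-3/7 activation, shown by rising luminescence signal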

[2] = as above; details: Mel501 cells, caspase-3/7 Glo luminescence, 6 h
Outline: as §1

Structure (SMILES)	caspase activation ([2]; at 35 µM (top of the series))	other results
Cn1c(=O)c([N+](=O)[O-])c(Cl)c2ccccc21		AC10 [1]: > 35 µM (inactive)
CCn1c(=O)c([N+](=O)[O-])c(Cl)c2ccccc21	2.55% (inactive)	
Cc1ccc(Sc2c(Sc3ccc(C)cc3)c3ccccc3n(C)c2=O)cc1	-1.69% (inactive)	
Cc1ccc(S(=O)(=O)c2c([N+](=O)[O-])c(=O)n(C)c3ccccc23)cc1	-0.501% (inactive)	
COc1ccc(N2CCN(c3nc(NCCc4ccc(OC)c(OC)c4)nc(N4CCOCC4)n3)CC2)cc1	-1.94% (inactive)	
Cc1ccc(Sc2c([N+](=O)[O-])c(=O)n(C)c3ccccc23)cc1	-1.78% (inactive)	
Cn1c(=O)c(Sc2ccccn2)c(Sc2ccccn2)c2ccccc21	-2.24% (inactive)	
CC1(C)CCC(c2ccc(Cl)cc2)=C(CN2CCN(c3ccc(C(=O)NS(=O)(=O)c4ccc(N[C@H](CCN5CCOCC5)CSc5ccccc5)c(S(=O)(=O)C(F)(F)F)c4)cc3)CC2)C1		caspase activation ([2]; at 16 µM (top of the series)): 0.95% (inactive)
CCn1c(=O)c(Sc2ccc(C)cc2)c(Sc2ccc(C)cc2)c2ccccc21	-1.83% (inactive)	
COc1nc2ccccc2c(Sc2ccc(C)cc2)c1[N+](=O)[O-]	-2.73% (inactive)	
O=c1[nH]c2ccccc2c(Cl)c1[N+](=O)[O-]		AC10 [1]: > 35 µM (inactive)
Cc1ccc(Sc2c([N+](=O)[O-])c(=O)n(Cc3ccccc3)c3ccccc23)cc1	-2.41% (inactive)	
COc1nc2ccccc2c(Cl)c1[N+](=O)[O-]	-1.96% (inactive)	
O=c1c([N+](=O)[O-])c(Cl)c2ccccc2n1Cc1ccccc1		AC10 [1]: 30.2 µM
Cn1c(=O)c([N+](=O)[O-])c(Sc2ccccn2)c2ccccc21	-1.77% (inactive)	
COCCn1c(=O)c(Sc2ccc(C)cc2)c(Sc2ccc(C)cc2)c2ccccc21	-1.29% (inactive)	
Cc1ccc(Sc2c(Sc3ccc(C)cc3)c3ccccc3n(Cc3ccccc3)c2=O)cc1	-1.23% (inactive)	
Cn1c(=O)c([N+](=O)[O-])c(S(C)(=O)=O)c2ccccc21	-1.8% (inactive)	
C/C(=N\Nc1nc(N2CCCCC2)nc(N2CCCCC2)n1)c1ccc(F)cc1	-1.18% (inactive)	
O=c1[nH]c2ccccc2c(O)c1[N+](=O)[O-]	-2.05% (inactive)	
COCCn1c(=O)c([N+](=O)[O-])c(Sc2ccc(C)cc2)c2ccccc21	-1.69% (inactive)	
COc1c([N+](=O)[O-])c(=O)n(C)c2ccccc12	-0.501% (inactive)	
CCn1c(=O)c([N+](=O)[O-])c(Sc2ccc(C)cc2)c2ccccc21	-0.736% (inactive)	
COCCn1c(=O)c([N+](=O)[O-])c(Cl)c2ccccc21	6.5% (inactive)	
O=C(COc1ccc(Cl)cc1Cl)NNc1nc(N2CCOCC2)nc(N2CCOCC2)n1	-1.89% (inactive)	
COc1ccc(CCNc2nc(N3CCOCC3)nc(N3CCOCC3)n2)cc1OC	0.627% (inactive)	
COc1ccc(CCNc2nc(N3CCCC3)nc(N3CCCC3)n2)cc1OC	0.012% (inactive)	
